From ChEMBL document CHEMBL3751721, “Development of acridine derivatives as selective Mycobacterium tuberculosis DNA gyrase inhibitors” (Bioorg Med Chem, 2016)
pIC50: −log10 of the molar value. Converted amounts (≈) assume the structure as drawn. The source made the active and inactive calls. The rule behind the calls is not given here.

Key:
[1] = Inhibition of Mycobacterium tuberculosis DNA topoisomerase 1
[2] = system: Mycobacterium tuberculosis; test: Inhibition of Mycobacterium tuberculosis DNA topoisomerase 1 assessed as DNA relaxation at 50 uM
[3] = target: DNA gyrase subunit B (Mycobacterium smegmatis) (UniProt P0C559); test: Inhibition of Mycobacterium smegmatis GyrB by ATPase assay; details: Mycolicibacterium smegmatis
DNA gyrase subunit B (Mycobacterium smegmatis), sequence (P0C559 2-675 limits assumed): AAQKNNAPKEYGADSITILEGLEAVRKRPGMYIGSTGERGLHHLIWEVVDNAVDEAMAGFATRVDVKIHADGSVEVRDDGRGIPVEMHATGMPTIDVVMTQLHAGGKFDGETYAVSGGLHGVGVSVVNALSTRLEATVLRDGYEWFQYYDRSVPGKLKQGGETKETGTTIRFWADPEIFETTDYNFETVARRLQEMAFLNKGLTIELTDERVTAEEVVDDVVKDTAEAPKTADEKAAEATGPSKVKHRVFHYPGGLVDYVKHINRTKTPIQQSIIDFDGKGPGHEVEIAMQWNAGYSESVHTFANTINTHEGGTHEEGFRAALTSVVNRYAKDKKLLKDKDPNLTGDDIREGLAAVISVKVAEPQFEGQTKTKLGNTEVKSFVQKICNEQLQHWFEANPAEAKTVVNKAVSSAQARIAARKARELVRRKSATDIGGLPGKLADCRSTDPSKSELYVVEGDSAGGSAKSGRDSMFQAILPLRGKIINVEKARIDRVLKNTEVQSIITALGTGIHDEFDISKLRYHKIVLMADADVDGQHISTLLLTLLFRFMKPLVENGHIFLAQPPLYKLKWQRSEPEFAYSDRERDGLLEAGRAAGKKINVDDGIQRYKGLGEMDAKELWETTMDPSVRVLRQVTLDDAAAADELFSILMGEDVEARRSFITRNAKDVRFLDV

[4] = system: Mycobacterium tuberculosis; test: Antimicrobial activity against Mycobacterium tuberculosis H37Rv ATCC 27294 after 28 days by alamar blue assay; type: functional; details: H37Rv ATCC 27294, 672 h
[5] = Cytotoxicity against mouse RAW264.7 cells assessed as inhibition of cell growth at 50 uM after 72 hrs by MTT assay; type: cell-based
Outline: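 RAW 264.7 mouse macrophages exposed to compound at 50 µM for 72 h. Viability read by MTT conversion to formazan, reported as percent inhibition.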

[6] = target: DNA gyrase (Staphylococcus aureus) (UniProt P0A0K8+P20831); test: Inhibition of Staphylococcus aureus DNA gyrase assessed as inhibition of DNA supercoiling; type: protein-complex assay
DNA gyrase (Staphylococcus aureus), sequence (P0A0K8 2-644 limits assumed): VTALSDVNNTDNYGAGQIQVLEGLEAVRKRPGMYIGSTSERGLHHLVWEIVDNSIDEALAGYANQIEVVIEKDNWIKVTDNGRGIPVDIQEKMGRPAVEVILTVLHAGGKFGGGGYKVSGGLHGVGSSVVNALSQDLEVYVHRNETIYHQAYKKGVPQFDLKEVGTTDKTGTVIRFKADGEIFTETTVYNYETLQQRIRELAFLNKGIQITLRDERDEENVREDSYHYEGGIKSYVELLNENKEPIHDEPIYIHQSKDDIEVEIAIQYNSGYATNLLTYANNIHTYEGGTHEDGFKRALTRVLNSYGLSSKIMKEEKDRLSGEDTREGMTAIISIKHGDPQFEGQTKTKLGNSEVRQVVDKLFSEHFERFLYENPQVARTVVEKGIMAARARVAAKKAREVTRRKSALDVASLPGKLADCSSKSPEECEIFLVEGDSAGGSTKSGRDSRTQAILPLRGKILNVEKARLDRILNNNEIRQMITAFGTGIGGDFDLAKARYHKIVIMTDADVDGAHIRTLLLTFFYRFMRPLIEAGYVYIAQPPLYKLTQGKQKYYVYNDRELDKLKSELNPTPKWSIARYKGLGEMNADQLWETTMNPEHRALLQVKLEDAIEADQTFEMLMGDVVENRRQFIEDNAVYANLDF
DNA gyrase (Staphylococcus aureus), sequence (P20831 whole entry partner): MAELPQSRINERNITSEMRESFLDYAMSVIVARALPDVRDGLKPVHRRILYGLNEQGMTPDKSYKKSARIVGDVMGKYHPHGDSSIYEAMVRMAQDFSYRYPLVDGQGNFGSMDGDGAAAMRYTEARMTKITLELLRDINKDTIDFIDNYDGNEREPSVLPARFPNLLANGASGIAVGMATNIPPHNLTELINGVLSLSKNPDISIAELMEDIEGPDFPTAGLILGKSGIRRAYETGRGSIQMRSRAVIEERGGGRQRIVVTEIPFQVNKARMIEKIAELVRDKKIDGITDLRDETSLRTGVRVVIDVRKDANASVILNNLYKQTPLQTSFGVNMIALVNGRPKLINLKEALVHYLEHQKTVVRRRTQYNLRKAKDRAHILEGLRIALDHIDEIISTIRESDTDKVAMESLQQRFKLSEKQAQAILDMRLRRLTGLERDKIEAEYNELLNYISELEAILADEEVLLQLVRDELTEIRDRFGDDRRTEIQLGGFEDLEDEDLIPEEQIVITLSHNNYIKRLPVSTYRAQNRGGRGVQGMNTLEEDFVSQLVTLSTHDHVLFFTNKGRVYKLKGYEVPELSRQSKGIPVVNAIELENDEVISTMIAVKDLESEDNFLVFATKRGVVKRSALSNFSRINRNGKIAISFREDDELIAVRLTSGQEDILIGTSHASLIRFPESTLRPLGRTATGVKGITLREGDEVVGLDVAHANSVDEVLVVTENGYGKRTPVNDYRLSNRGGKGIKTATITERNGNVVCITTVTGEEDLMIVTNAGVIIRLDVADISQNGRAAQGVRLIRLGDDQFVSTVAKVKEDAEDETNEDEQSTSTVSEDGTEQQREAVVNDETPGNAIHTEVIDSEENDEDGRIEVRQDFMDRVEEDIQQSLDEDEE

[7] = target: DNA gyrase subunit A/DNA gyrase subunit B (Mycobacterium tuberculosis (strain ATCC 25618 / H37Rv), UniProt P9WG45+P9WG47); test: Inhibition of Mycobacterium tuberculosis DNA gyrase assessed as inhibition of DNA supercoiling after 30 mins by electrophoresis
DNA gyrase subunit A/DNA gyrase subunit B, sequence (P9WG45 whole entry): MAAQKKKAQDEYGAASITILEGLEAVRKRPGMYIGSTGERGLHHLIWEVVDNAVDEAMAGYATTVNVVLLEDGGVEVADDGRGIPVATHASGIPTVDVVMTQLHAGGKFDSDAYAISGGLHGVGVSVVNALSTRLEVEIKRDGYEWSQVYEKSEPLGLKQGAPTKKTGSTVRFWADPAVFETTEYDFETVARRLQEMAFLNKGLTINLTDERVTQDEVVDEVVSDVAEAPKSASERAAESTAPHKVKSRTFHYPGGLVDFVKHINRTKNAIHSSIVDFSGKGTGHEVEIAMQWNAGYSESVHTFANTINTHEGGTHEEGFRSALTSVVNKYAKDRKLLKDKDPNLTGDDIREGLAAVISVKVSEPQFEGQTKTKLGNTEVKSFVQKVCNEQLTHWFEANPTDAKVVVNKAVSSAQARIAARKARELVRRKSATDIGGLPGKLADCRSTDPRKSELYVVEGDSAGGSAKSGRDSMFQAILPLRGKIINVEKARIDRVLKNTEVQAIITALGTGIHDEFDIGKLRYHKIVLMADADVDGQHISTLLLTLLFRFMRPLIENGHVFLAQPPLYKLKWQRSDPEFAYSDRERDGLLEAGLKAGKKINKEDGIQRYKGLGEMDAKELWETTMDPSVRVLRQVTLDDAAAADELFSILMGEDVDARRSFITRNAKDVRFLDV
DNA gyrase subunit A/DNA gyrase subunit B, sequence (P9WG47 whole entry): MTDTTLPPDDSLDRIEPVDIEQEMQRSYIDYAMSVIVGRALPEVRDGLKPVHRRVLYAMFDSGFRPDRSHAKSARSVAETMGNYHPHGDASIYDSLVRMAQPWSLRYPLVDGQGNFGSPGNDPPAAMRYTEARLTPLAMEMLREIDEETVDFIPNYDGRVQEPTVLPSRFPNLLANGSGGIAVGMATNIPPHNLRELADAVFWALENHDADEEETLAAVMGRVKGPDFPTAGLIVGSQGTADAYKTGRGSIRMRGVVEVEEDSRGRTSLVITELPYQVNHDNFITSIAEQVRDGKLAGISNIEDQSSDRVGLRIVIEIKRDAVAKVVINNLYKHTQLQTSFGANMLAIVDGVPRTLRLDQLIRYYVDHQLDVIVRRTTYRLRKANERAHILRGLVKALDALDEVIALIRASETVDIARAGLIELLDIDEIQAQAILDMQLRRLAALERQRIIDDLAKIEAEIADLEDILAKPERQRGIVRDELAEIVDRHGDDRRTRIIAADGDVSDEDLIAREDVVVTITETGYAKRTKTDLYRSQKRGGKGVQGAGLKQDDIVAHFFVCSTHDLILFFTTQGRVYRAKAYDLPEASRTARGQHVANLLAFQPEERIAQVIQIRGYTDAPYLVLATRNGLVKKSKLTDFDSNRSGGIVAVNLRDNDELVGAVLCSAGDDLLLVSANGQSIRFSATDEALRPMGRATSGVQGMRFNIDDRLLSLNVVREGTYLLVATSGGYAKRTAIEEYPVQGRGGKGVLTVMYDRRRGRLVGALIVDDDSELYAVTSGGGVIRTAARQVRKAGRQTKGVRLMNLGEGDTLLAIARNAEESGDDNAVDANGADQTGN

[8] = target: DNA gyrase (Pseudomonas aeruginosa) (UniProt P48372+Q9I7C2); test: Inhibition of Pseudomonas aeruginosa DNA gyrase assessed as inhibition of DNA supercoiling; type: protein-complex assay
Escherichia coli = test: Inhibition of Escherichia coli DNA gyrase assessed as inhibition of DNA supercoiling
[9] = Inhibition of zebrafish ERG at 1 to 30 uM; design: species or system Danio rerio
Outline: (§1)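 Zebrafish embryos from 2 female:3 male breeding, raised in E3 medium at 28 °C. Compound given at 1 to 30 µM in 0.1% DMSO vehicle, 20 µM terfenadine as reference, 4 h incubation. Embryos treated with tricaine, then 30 beats timed per atrium and ventricle. Rate = 1800/time(s) beats/min; AV ratio derived from these counts.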

[10] = Toxicity in zebrafish embryo assessed as heart rate at 30 uM; design: species or system Danio rerio; details: in vivo; outline: as §1
[11] = Toxicity in zebrafish embryo assessed as atrio-ventricular ratio at 30 uM; design: species or system Danio rerio; details: in vivo; outline: as §1

| Compound | pIC50 [1] | inhibition [2] | inhibition [3] | MIC [4] [µM] | inhibition at 72 h, 50 µM [5] [%] | inhibition [6] | pIC50 [7] | inhibition [8] | inhibition (Escherichia coli) | inhibition (INH) [9] | Activity [10] | Activity [11] |
| --- | --- | --- | --- | --- | --- | --- | --- | --- | --- | --- | --- | --- |
| COc1cc(NS(C)(=O)=O)ccc1Nc1c2ccccc2nc2ccccc12 [AMSACRINE] | 5.00 |  |  |  |  |  |  |  |  |  |  |  |
| O=S(=O)(Nc1ccc(Nc2c3ccccc3nc3ccc(Cl)cc23)cc1)c1ccc(Cl)cc1 |  | inactive | inactive | 25.1 (≈ 12.4 µg/mL) | 14.2 | inactive | 4.91 | inactive | inactive |  |  |  |
| O=C(Nc1ccccc1)Nc1ccc(Nc2c3ccccc3nc3ccc(Cl)cc23)cc1 |  | inactive | inactive | 28.5 (≈ 12.5 µg/mL) | 27.7 | inactive | 4.63 | inactive | inactive |  |  |  |
| Cc1ccc2nc3ccccc3c(Nc3ccc(NC(=O)Nc4ccccc4)cc3)c2c1 |  | inactive | inactive | 29.9 (≈ 12.5 µg/mL) | 24.8 | inactive | 4.66 | inactive | inactive |  |  |  |
| S=C(Nc1ccc(Cl)cc1)Nc1ccc(Nc2c3ccccc3nc3ccccc23)cc1 |  | inactive | inactive | 13.7 (≈ 6.25 µg/mL) | 12.5 | inactive | 5.08 | inactive | inactive |  |  |  |
| Cc1ccc2nc3ccccc3c(Nc3ccc(NC(=S)Nc4ccc([N+](=O)[O-])cc4)cc3)c2c1 |  | inactive | inactive | > 52.1 | 28.8 | inactive | 4.61 | inactive | inactive |  |  |  |
| O=[N+]([O-])c1ccc(NC(=S)Nc2ccc(Nc3c4ccccc4nc4ccc(Cl)cc34)cc2)cc1 |  | inactive | inactive | > 50 | 30.4 | inactive | 4.54 | inactive | inactive |  |  |  |
| Cc1ccc(NC(=O)Nc2ccc(Nc3c4ccccc4nc4ccc(Cl)cc34)cc2)cc1 |  | inactive | inactive | 13.8 (≈ 6.25 µg/mL) | 29.2 | inactive | 4.90 | inactive | inactive |  |  |  |
| Cc1ccc2nc3ccccc3c(Nc3ccc(NS(=O)(=O)c4ccc(Cl)cc4)cc3)c2c1 |  | inactive | inactive | 6.59 (≈ 3.12 µg/mL) | 11.8 | inactive | 5.28 | inactive | inactive | Not Active | Non-toxic | Non-toxic |
| O=C(Nc1ccccc1)Nc1ccc(Nc2c3ccccc3nc3ccccc23)cc1 |  | inactive | inactive | > 61.8 | 30.4 | inactive | 4.49 | inactive | inactive |  |  |  |
| O=S(=O)(Nc1ccc(Nc2c3ccccc3nc3ccc(Cl)cc23)cc1)c1ccccc1 |  | inactive | inactive | 27.2 (≈ 12.5 µg/mL) | 14.5 | inactive | 5.04 | inactive | inactive |  |  |  |
